APP 5'UTR act = activators of APP 5'UTR luciferase reporter, primary screen, SH-SY5Y cells; SH-SY5Y APP 5'UTR luciferase reporter, luminescence; zero percent = DMSO vehicle wells; activation, % at 2 µM; 1% of 190,000 active;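 active means activation above a set limit, based on mean plus 3 SD of controls, cut at about 140% in these data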
STAT3 act-1 = IL-6 driven STAT3 reporter potentiators, primary screen, U3A cells, luciferase, luminescence, MLSCN library. AID 871, 2007. IL-6 STAT3-luciferase reporter; 100% = signal with IL-6 EC80 alone. 0.91% of 190,000 active. activation (% of control), % at 5.6 µM;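 active means activation above the screen-wide mean of compound activation plus 3 SD, cut at about 130% in these data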;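 further: 0% = background luminescence of wells with medium and substrate only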
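Detection: reporter luminescence signal / Assay system: STAT1-lacking human U3A cells, STAT3 luciferase reporter / Incubation: compound pre-incubation 1 h before IL-6, then 6 h stimulation at 37 °C / Control set: IL-6-only high control / Read-out: % activation relative to IL-6 control / Probe or stimulus: Interleukin-6, 33 ng/mL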
STAT1 blocker = STAT1 signaling inhibitors, primary screen, cell-based, HTS, luciferase reporter | NIH 3T3 STAT1-luciferase reporter, IFN-gamma, luminescence | inhibition, % at 5.5 µM | 0.35% of 200,000 active;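 active means inhibition above a set limit, the mean inhibition across all tested compounds plus 3 SD, cut at about 34% in these data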;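 further: 0% = IFN-gamma with DMSO and 100% = IFN-gamma with 300 µM nifuroxazide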
STAT1 act-1 = STAT1 signaling activators, primary screen, cell-based, HTS, luciferase reporter | activation (% of control), % at 5.5 µM | NIH 3T3 STAT1-luciferase reporter, IFN-gamma, luminescence; 100% = IFN-gamma alone, no compound | 2.6% of 200,000 active;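 active means activation above the screen-wide mean activation plus 3 SD, cut at about 130% in these data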;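 further: raw ratio to IFN-gamma control signal so 100% means no change and 0% no light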
STAT3 blocker = IL-6 driven STAT3 reporter inhibitors, primary screen, U3A cells, luciferase, luminescence, MLSCN library; IL-6 STAT3-luciferase reporter; host cell line lacks STAT1; inhibition, % at 5.5 µM; 0.89% of 190,000 active; AID 862, 2007;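 active means inhibition above the mean inhibition across all screened compounds plus 3 SD, cut at about 44% in these data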;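 further: 0% = DMSO only wells and 100% = 100 µM nifuroxazide control wells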
NF-kB expr up = activators of NF-kB expression in neurons, primary screen, cell-based, HTS | human neuronal cells, NF-kB reporter expression; active compounds read high | AID 1239, 2008 | fold change at 12.5 µM | 1.6% of 190,000 active; in the data active means fold change above about 3.3
STAT3 act-2 = STAT3 reporter potentiators, retest of hits, confirmation, U3A cells, luciferase, luminescence; 64% of 1,200 active; potentiation (% of control), % at 5.7 µM; shares compounds with STAT3 act-1; IL-6 potentiation; U3A cells lack STAT1; 100 means same as IL-6 alone;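 active means percent activation of the STAT3 luciferase reporter above a set limit taken from the earlier primary screen, cut at about 130% in these data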;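 further: 0% = background signal of medium plus substrate and 100% = median of IL-6 with DMSO wells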
NFkB act 2 = NF-kB reporter activators in human cells, counter-screen for STAT3 activator project; shares compounds with STAT3 act-1; NF-kappaB reporter activation; activation (% of control), % at 5.7 µM; 11% of 1,200 active; in the data active means activation above about 120%;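 further: reporter induced by TNF-alpha stimulation; 100% = median of stimulated DMSO wells and 0% = no signal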
STAT1 act-2 = STAT1 reporter activators, IFN-gamma induced, counter-screen for STAT3 activator project, cell-based, NIH 3T3, luciferase luminescence; 13% of 1,200 active; shares compounds with STAT3 act-1; NIH 3T3 STAT1-luciferase reporter; activation (% of control), % at 5.7 µM;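 active means activation above the solvent-only control well mean plus 3 SD, set per screening run, cut at about 120% in these data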;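 further: 100% = IFN-gamma with DMSO median signal so 100% means no change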
Active calls of the source: *; . = no result shown. A selection: hits, their analogues and other compounds. The true share with any hit is near 4.9%.

SMILES | APP 5'UTR act | STAT3 act-1 | STAT1 blocker | STAT1 act-1 | STAT3 blocker | NF-kB expr up | STAT3 act-2 | NFkB act 2 | STAT1 act-2
Cc1cc(N2CCOCC2)nc(NCc2ccccc2)n1 | -5 | 83 | 19 | 83 | 26 | 0.78 | . | . | .
COc1cc(C(=O)Oc2ccccc2/C=N/NC(=O)c2ccc(C)c(Cl)c2)cc(OC)c1OC | -50 | 93 | -1 | 101 | 4 | 0.92 | . | . | .
COc1ccccc1N(CC(=O)NC(C)(C)C)C(=O)c1ccc(Cl)nc1 | -12 | 96 | 8 | 91 | 7 | 1.6 | . | . | .
Cc1ccc2[nH]c(C)c(/C=N/Nc3nc4ccccc4s3)c2c1 | 90 | 139* | -7 | 106 | -40 | 0.72 | 134* | 104 | 101
C/C(=N\NC(=O)c1cc(C)[nH]n1)c1cccs1 | 114 | 75 | -8 | 106 | 33 | 2.9 | . | . | .
Cc1c(C(=O)N2CCOCC2)sc(NC(=O)Cc2ccccc2)c1C#N | -5 | 104 | -14 | 111 | -1 | 0.97 | . | . | .
Cc1cc(C2=NNC(=NC3CCCCC3)SC2)c(C)n1-c1c(C)n(C)n(-c2ccccc2)c1=O | 6 | 111 | 2 | 99 | -13 | 0.92 | . | . | .
O=C(Nc1ccc(-c2ccccc2)cc1)c1ccco1 | -1 | 111 | -2 | 102 | 1 | 0.98 | . | . | .
O=C(CNC(=O)c1cccs1)OCC(=O)c1ccc(Cl)cc1 | -17 | 102 | -6 | 104 | 0 | 1 | . | . | .
c1ccc2c(-c3nc4ncccc4o3)cccc2c1 | -1 | 141* | -3 | 103 | -43 | 1.1 | 124 | 109 | 110
Cc1cccnc1NC(=S)NC(=O)c1cncc(Br)c1 | 70 | 101 | -24 | 122 | 4 | 2.2 | . | . | .
C/C(=C\c1ccccc1)C(=O)Nc1cc(C)on1 | 22 | 83 | -19 | 118 | 25 | 2.1 | . | . | .
CC1CCN(S(=O)(=O)c2ccc3c(c2)C(=NO)c2cc(S(=O)(=O)N4CCC(C)CC4)ccc2-3)CC1 | -4 | 136* | 10 | 91 | -42 | 1.1 | 132 | 131* | 56
OCC1CCCN1C(=S)Nc1ccccc1 (centres undefined) | -8 | 106 | -9 | 108 | -2 | 1 | . | . | .
CC(C)(C)n1nc2c(c1NC(=O)c1ccc(S(=O)(=O)N3CCCC3)cc1)CSC2 | -3 | 152* | 9 | 92 | -63 | 0.91 | 145* | 108 | 95
Brc1ccc(Cn2c(-c3ccc(Br)o3)nc3ccccc32)o1 | 29 | 101 | -11 | 110 | 3 | 1.2 | . | . | .
C=CCNc1sc(C(=O)c2ccccc2)c(N)c1-c1nc2ccccc2s1 | 34 | 143* | 3 | 97 | -53 | 1.1 | 124 | 110 | 104
CC(=O)Nc1cccc2c1C(=O)N(c1ccc(C)cc1)C2=O | -8 | 160* | -5 | 108 | -67 | 1.6 | 163* | 114 | 121*
CCC(C)(C)n1nnnc1CN1CCc2ccccc21 | -3 | 145* | -4 | 100 | -53 | 1.2 | 126 | 105 | 103
C/C(N)=C(/C#N)C(=O)COC(=O)CNC(=O)c1ccc(Cl)cc1Cl | -2 | 107 | -16 | 114 | 0 | 1.4 | . | . | .
CCOC(CNC(=O)c1nnc(Cc2cc(OC)c(OC)c(OC)c2)o1)OCC | 24 | 102 | 1 | 99 | 10 | 1.2 | . | . | .
CCCN(CCC)C(=O)Cn1c2ccccc2c2nc(=O)cc(C)n21 | -14 | 165* | 16 | 85 | -65 | 1.1 | 161* | 105 | 90
CCOc1ccccc1CN1CCN(Cc2cc3ccccc3[nH]2)CC1CCO (centres undefined) | 2 | 136* | 20 | 81 | -36 | 0.67 | 150* | 98 | 94
Cn1c(CN2CCCCC2)nc2cc(NC(=O)c3ccccc3)ccc21 | 14 | 90 | -7 | 107 | 16 | 1.1 | . | . | .
CCOC(=O)C1(CCc2ccccc2)CCN(C(=O)CN2CCOC2=O)CC1 | -3 | 96 | 2 | 97 | 9 | 1.9 | . | . | .
SMILES | APP 5'UTR act | STAT3 act-1 | STAT1 blocker | STAT1 act-1 | STAT3 blocker | NF-kB expr up | STAT3 act-2 | NFkB act 2 | STAT1 act-2
CCn1cnc2cc(NCc3ccc(N(C)C)cc3)ccc21 | 46 | 107 | -26 | 122 | 1 | 0.51 | . | . | .
Cn1cc2ccc(N)cc2n1 | -13 | 106 | -1 | 99 | 1 | 1.3 | . | . | .
COCCn1c(C)cc(C(=O)COc2ncnc3ccc(Br)cc23)c1C | 0 | 109 | 3 | 95 | -9 | 1.1 | . | . | .
COc1cccc(-c2nc(Oc3cccc(C)c3C)c3ccccc3n2)c1O | 13 | 140* | 11 | 90 | -50 | 0.99 | 136* | 98 | 95
CN1N=C(C(=O)N2CCc3c([nH]c4ccccc34)C2c2c(F)cccc2Cl)CCC1=O (centres undefined) | 22 | 154* | -11 | 110 | -53 | 1.7 | 150* | 104 | 114
S=C(N/N=C1\CCc2ccccc21)NC1CCCCC1 | 64 | 137* | -20 | 118 | -42 | 1.2 | 164* | 135* | 122*
Oc1ccc2ccccc2c1/C=N/Nc1ccccc1 | 16 | 151* | 8 | 93 | -59 | 1.4 | 150* | 110 | 82
O=C(NC(=S)Nc1nc(-c2ccccc2)cs1)c1cccs1 | 10 | 142* | 7 | 94 | -49 | 0.96 | 147* | 98 | 87
CC1CCc2nc3sc4c(c3c(N)c2C1)CCCC4 (centres undefined) | 31 | 94 | -24 | 122 | 15 | 1.6 | . | . | .
O=C(Nc1ccccc1)c1ccc2ccccc2n1 | 179* | 153* | -25 | 123 | -49 | 6.6* | 188* | 141* | 176*
CC(Sc1c[nH]c2ccccc12)C(=O)O (centres undefined) | 12 | 147* | -3 | 103 | -48 | 1.2 | 115 | 99 | 101
COc1ccccc1/C=C(/CC(=O)NCc1ccc(F)cc1)c1nc2ccccc2s1 | 6 | 136* | 10 | 91 | -37 | 1 | 131 | 103 | 95
C=CCN1CC(O)=C(c2nc3ccccc3[nH]2)C1=N | 8 | 84 | -19 | 118 | 26 | 1.4 | . | . | .
CCS(=O)(=O)Nc1ccc(C2=NN(S(C)(=O)=O)C(c3cccs3)C2)cc1 (centres undefined) | 4 | 137* | -15 | 113 | -44 | 1.5 | 125 | 101 | 102
CCN(CC)CCN(C(=O)c1ccc(C(C)=O)cc1)c1nc2ccc(Cl)cc2s1 | 19 | 94 | -18 | 115 | 15 | 1.1 | . | . | .
N#Cc1c(Cl)c(Cl)c2nnc(-c3ccc(Br)cc3)n2c1Cl | -1 | 154* | 8 | 92 | -54 | 1.2 | 152* | 106 | 95
CCc1ccc(/C=C/C(=O)c2cc(Br)ccc(=O)c2O)cc1 | 5 | 150* | 2 | 98 | -60 | 1.2 | 136* | 107 | 91

Screens from PubChem.
